# Rce1 inh = inhibitors of yeast Ras-converting enzyme. Q03530. yeast membranes, quenched prenylated peptide cleavage fluorescence. calls only. 0.27% of 290,000 active. AID 2563;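 active = fall in fluorescence gain of 50% or more versus controls, with final raw signal at or below 3038400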;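 note: plate controls were neutral control wells for no effect and wells lacking membranes for full effect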
# Target sequence (Q03530 whole entry, looked up): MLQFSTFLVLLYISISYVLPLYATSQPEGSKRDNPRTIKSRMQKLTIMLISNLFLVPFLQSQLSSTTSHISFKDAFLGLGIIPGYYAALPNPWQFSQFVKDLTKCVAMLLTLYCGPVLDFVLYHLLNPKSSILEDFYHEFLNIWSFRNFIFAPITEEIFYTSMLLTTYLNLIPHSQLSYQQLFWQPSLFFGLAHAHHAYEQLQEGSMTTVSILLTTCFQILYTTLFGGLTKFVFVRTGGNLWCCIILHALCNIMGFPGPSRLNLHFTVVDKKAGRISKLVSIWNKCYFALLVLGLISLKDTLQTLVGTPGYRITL
# MIN6 prolif = MIN6 beta-cell proliferation induction | 0.29% of 330,000 active | proliferation, % at 10 µM | AID 2380 | MIN6 cells proliferation, ATPlite luminescence, 48 h; cells starved in 0.2% serum; 100% = growth in 10% serum;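 active = compounds whose signal lies at least 3.5 SD above the mean of all wells on their plate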;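 note: 0% = DMSO-treated cells in low-serum medium and 100% = 10% serum control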
# KLK7 zymogen act = activates the human kallikrein-7 zymogen; P49862; purified proKLK7, EDANS-DABCYL substrate fluorescence; 100% is mature enzyme control, 0% vehicle; activation, % at 7 µM; 0.9% of 370,000 active; AID 652039;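 active = activation above the mean of all tested compounds plus 3 SD, computed per campaign excluding outliers beyond control limits, cut at about 13% in these data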
# Target sequence (P49862 whole entry, looked up): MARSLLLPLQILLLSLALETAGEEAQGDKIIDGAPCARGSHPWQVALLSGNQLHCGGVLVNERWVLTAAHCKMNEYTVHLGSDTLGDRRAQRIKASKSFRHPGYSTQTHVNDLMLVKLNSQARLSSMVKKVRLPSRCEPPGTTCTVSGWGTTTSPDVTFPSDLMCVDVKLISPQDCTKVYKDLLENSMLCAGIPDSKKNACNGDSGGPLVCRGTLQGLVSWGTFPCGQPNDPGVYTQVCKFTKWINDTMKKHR
# V-ATPase pHluor = yeast V-ATPase proton transport regulation by pHLuorin | 0.37% of 350,000 active | response, % at 10 µM | AID 504577 | S. cerevisiae, pHLuorin cytosolic pH fluorescence; in the data active = response mostly above about 7.3%, no sharp cut-off; inactive = mostly below about 5.4%; note: actives read high
# T cell modulator = modulates CD8 T cell binding to vesicles; 2C CD8+ T cell-vesicle binding, flow cytometry; stronger effect = lower value; response (vesicle binding), % at 7 µM; AID 2052; 0.068% of 330,000 active;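 active = response, share of CD8 T cells binding vesicles, and their 90th percentile fluorescence all below set limits, cut at about 80% in these data, passing the limit was not always enough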;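 note: values below 100% mean blocked vesicle binding to the CD8+ T cells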
#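 incubation = binding step 1.5 h, 37 °C, antibody labelling 20 min, ice | test system = 2C mouse CD8+ T cells | read-out basis = percent CD8+ FL2 mean versus row control | controls = Peptide-free naked vesicles (low) and QL9 vesicles with 0.7% DMSO vehicle (high) | detection = flow cytometry of vesicle-bound cells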
# CR mimetic SO = caloric restriction mimetics inhibiting age-related superoxide in yeast; superoxide response (% of plate mean), % at 10 µM; 0.18% of 330,000 active; S. cerevisiae aged cells, superoxide DHE fluorescence; stronger effect = lower value;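 active = superoxide response under a set limit, about three screen SD below normal, cut at about 65% in these data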;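 note: yeast aged for seven days with compound at 30 °C before DHE staining; 100% = average MFI of all compound-treated wells on the plate with controls excluded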
# V-ATPase pH SP = regulators of yeast V-ATPase proton transport; shares compounds with V-ATPase pHluor; S. cerevisiae pHLuorin cytosolic pH; response, % at 10 µM; 2% of 980 active; AID 602197; in the data active = response above about 24%;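 note: plate controls were vehicle wells for no effect and positive control wells for full effect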
# Active calls of the source: *; i = inactive; · = no result shown. Most compounds without a hit are left out; they make up all but 1.9% or so of the library.
SMILES,Rce1 inh,MIN6 prolif,KLK7 zymogen act,V-ATPase pHluor,T cell modulator,CR mimetic SO,V-ATPase pH SP
Cn1nc(C(C)(C)C)cc1N1C(=O)CCC1(C)C(=O)Nc1ccc2ccccc2c1 (stereo unspecified),·,·,0.3,·,·,·,·
O=C(Nc1ccccc1)OCc1cnc(Cl)s1,i,-0.5,-0.9,7.0*,517.3,115.8,2.0
C[C@@H]1CN([C@@H](C)CO)S(=O)(=O)c2ccc(Br)cc2O[C@@H]1CN(C)C(=O)c1ccncc1,·,·,0.7,5.2*,·,·,-0.9
CCOC(=O)Cn1c(S(=O)(=O)Cc2ccccc2)nc2ccccc21,i,-1.9,-0.3,-5.1,i,97.2,-2.0
COc1ccc(C/C(C)=N/NC(=O)c2ccc(Cl)cc2)cc1,i,2.5,-0.5,104.7*,198.3,97.2,-1.6
COc1cc(F)ccc1-c1csc(C(C)(NC(C)=O)c2ccccc2)n1 (stereo unspecified),·,·,-0.3,·,·,·,·
CCOc1ccc(NC(=O)/C(C=Nc2ccccc2)=C(\C)O)cc1,i,-2.5,0.2,-2.4,334.2,105.4,·
CCCCN(C(=O)c1nn(C)c(=O)c2ccccc12)c1c(N)n(CC(C)C)c(=O)[nH]c1=O,·,5.2,0.4,-0.6,250.9,102.3,·
CC1CCC2(CCC(=O)N2CCCOC(=O)Nc2cccc(C(F)(F)F)c2)CC1 (stereo unspecified),·,·,0.7,·,·,·,·
Cc1ccc2[nH]c(C(=O)N/N=C/c3ccccc3C(=O)O)c(-c3ccccc3)c2c1,i,1.5,-0.1,0.6,178.6,122.0,·
CC1CN(CC(O)COc2ccc(C(C)C)cc2)CC(C)O1 (stereo unspecified),i,0.3,0.8,8.8*,158.2,119.8,0.2
COc1ccc(CNC(=O)CCCN2C(=O)NC3(CCCC3)C2=O)cc1,·,1.9,-0.2,0.5,211.8,107.6,·
Cc1cccn2c(=O)c3cc(C(=O)NC4CCCC4)n(C)c3nc12,i,1.6,-0.2,0.0,951.1,110.1,·
O=C(N/C(=C\c1ccc(Br)cc1)C(=O)N1CCOCC1)c1ccco1,i,-3.0,0.1,13.7*,257.8,81.3,-3.2
COCCN(C(=O)COC(=O)CCn1c(C)csc1=O)c1c(N)n(Cc2ccccc2)c(=O)[nH]c1=O,i,0.5,0.4,14.9*,147.8,122.4,2.1
CCOC(=O)[C@H]1[C@H]2COc3ccccc3[C@@H]2N2C(=O)[C@@H](C)NC(=O)[C@@]12C,·,-1.1,-1.5,1.7,286.7,98.2,·
CCOC(=O)c1c(C)c(C(=O)NCc2cccs2)c(C)n1CC,i,4.1,-0.9,-0.6,442.8,108.6,·
COC(=O)c1cc(-c2ccc(C)cc2)c(=O)n2c1CCC2,·,·,0.4,·,·,·,·
N#CCCN(Cc1cccnc1)S(=O)(=O)c1ccc(S(=O)(=O)NC2CCCCC2)cc1,i,-2.1,0.2,8.6*,381.2,94.7,-2.6
Cc1c(N=Cc2c(O)n(C3CCCCC3)c(=O)[nH]c2=O)c(=O)n(-c2ccccc2)n1C,i,-3.9,-0.1,19.3*,213.9,99.9,-30.5
O=C1C=C(NCc2ccc(Cl)cc2Cl)C2(CCCCC2)O1,i,-3.5,0.3,10.2*,441.4,84.5,3.7
O=C1C2C3C=CC(CC3)C2C(=O)N1/N=C/c1c(O)ccc2ccccc12 (stereo unspecified),i,-3.8,0.2,7.5*,301.9,108.3,-0.9
Cc1cc([N+](=O)[O-])ccc1P(=O)(O)c1ccc([N+](=O)[O-])cc1C,·,·,-0.2,1.3,·,·,·
CCN(C(=O)COC(=O)CCc1ccc(OC)cc1)c1c(N)n(Cc2ccccc2)c(=O)[nH]c1=O,·,-3.7,-0.1,2.0,·,·,·
CC1(C(=O)N2CCC(Oc3cccnc3)CC2)CC1,·,·,0.3,·,·,·,·
SMILES,Rce1 inh,MIN6 prolif,KLK7 zymogen act,V-ATPase pHluor,T cell modulator,CR mimetic SO,V-ATPase pH SP
C[C@@H]1CN([C@H](C)CO)C(=O)CCCn2nncc2CO[C@@H]1CN(C)S(=O)(=O)c1ccc(Cl)cc1,·,·,0.4,4.3,·,·,·
CC(C(=O)Nc1ccc2c(c1)OCO2)c1ccc([N+](=O)[O-])cc1 (stereo unspecified),i,0.9,-0.1,15.3*,157.2,82.0,1.0
N#C/C(=C\c1ccco1)C(=O)Nc1ccc(S(N)(=O)=O)cc1,i,-1.2,-0.4,8.6*,225.7,88.9,-6.9
CCN(c1ccccc1)S(=O)(=O)c1cccc(C(=O)N(C)CCOc2ccccc2)c1,i,-5.4,0.2,-0.5,240.5,91.3,·
Cc1cc(-c2ccccc2)nc(N(C)NC(=O)c2ccc(Cl)cc2)c1S(C)(=O)=O,i,-3.3,-0.6,17.7*,467.8,105.6,-2.8
CCCC(=O)C1=C(O)C(C(=O)OC)C(C)(C)CC1=Nc1ccc(C)cc1 (stereo unspecified),i,-0.1,0.0,8.3*,802.2,102.7,0.9
CCCCN(CCCC)CCCNC(=O)Cn1cc(C)c(=O)[nH]c1=O,·,·,0.4,·,·,·,·
CN=C1N(C)C[C@@H]2[C@@H]3C(=O)N(Cc4ccccc4)C(=O)[C@@H]3[C@](Cc3ccccc3)(C(=O)OC)N12,·,·,0.1,0.4,·,123.9,·
COc1ccccc1CNC(=O)c1cc(S(=O)(=O)N2CCN(c3ccccc3)CC2)ccc1Cl,·,·,0.3,0.2,·,·,·
CCOc1ccc(Oc2ccc(C(F)(F)F)cc2NC(=O)C2=COCCO2)cc1,·,-6.0,-0.6,10.4,725.8,87.0,·
CC[C@]12c3[nH]c4cc(CCC(=O)N(C)C)ccc4c3CCN1C(=O)[C@@H](CC(=O)NCCCN(C)C)C[C@@H]2C(=O)N1CCN(C(=O)C2CC2)CC1,·,·,-0.4,-0.4,·,92.9,·
NC(=O)c1ncn([C@@H]2O[C@H](CNCc3cc(Br)ccc3OCc3ccccc3)[C@@H](O)[C@H]2O)n1,·,·,0.3,1.9,·,·,·
O=C(Cc1ccc([N+](=O)[O-])cc1)Nc1cccc(C(=O)N2CCCCC2)c1,·,-3.7,0.1,-2.2,122.1,92.2,·
CCC(=Nc1ccccc1OC)C1=C(O)CC(c2ccccc2)CC1=O (stereo unspecified),i,-0.7,0.0,1.2,271.4,67.5,·
CCC1S/C(=N/N=C/c2ccco2)N(Cc2ccccc2)C1=O (stereo unspecified),i,-1.8,-0.2,60.0*,204.9,80.7,1.6
Cc1ccc(CNS(=O)(=O)c2ccc3c(c2)NC(=O)CO3)cc1,i,-2.0,-0.8,-1.1,596.5,92.0,·
Cc1cc(OCCCC(=O)NC2=NCCS2)ccc1Cl,i,-2.1,0.2,9.5*,96.3,100.1,-2.1
O=C1N(CCCO)CCC12CCC(c1ccccc1)CC2 (stereo unspecified),·,·,0.4,·,·,·,·
Nc1ccc(C(=O)OCc2csc(-c3ccccc3)n2)cc1[N+](=O)[O-],i,-0.8,-0.1,10.0*,171.5,90.8,-6.6
O=C(CCCN1C(=O)C(=Cc2ccc3c(c2)OCO3)SC1=S)Nc1ccc(C(=O)O)c(O)c1,·,·,-0.4,·,·,·,·
CC(C)c1ccc(OCc2nnc(SCC(=O)N3CCCCC3)o2)cc1,i,-3.3,-0.1,-0.7,181.0,97.7,·
O=C1c2cccc3c(N4CCOCC4)c([N+](=O)[O-])cc(c23)C(=O)N1c1cccc2ccccc12,i,0.0,-0.2,0.3,290.1,88.8,·
Cc1cnnc2c1-c1no[n+]([O-])c1CC2,i,2.0,-0.8,14.0*,239.6,115.0,0.2

# Bioassay records: PubChem, several laboratories
